{"source": "PubChem BioAssay AID651787", "about": "(The Scripps Research Institute Molecular Screening Center, 2012)", "note": "Among all 2,400 compounds or so, about 1,200 (50%) were called active.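 How the source made its calls: active means activation above the run cutoff, the mean activation over all tested wells plus 3 SD (cut at about 12% in these data); inactive means the rest.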 So high a share suggests a set chosen from earlier hits. Not all results are given here.", "data": [{"experiment": "nonselective calcium mobilization agonists, CHO-Ga16 cells, counter-screen for hTAAR1 agonist project, cell-based, fluorescence, CHO-Ga16 parental line (AID 651787)", "conditions": "Fluo-8 calcium fluorescence, at 3 µM, hits give high values, normalized to maximal ATP response, DMSO zero", "method_in_brief": "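System: Gα16-overexpressing parental CHO cells; Quantity: 750 cells/well; Signal: Fluo-8 calcium-dye fluorescence; Benchmarks: DMSO (0%) and EC100 ATP (100%); Evaluation: percent activation from max/basal fluorescence ratio; Schedule: Fluo-8 loading 75 min 37 °C, then 30 min room temperature; Dosing: 3 µM compound, single concentration.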", "values": [{"smiles": "O=C1NC(=O)N(Cc2ccco2)C(=O)/C1=C\\c1ccc(-c2ccc(F)cc2)o1", "activation": "21.1% (active)"}, {"smiles": "CCCCC(=O)N/N=C/c1c(O)n(CC)c(=S)n(CC)c1=O", "activation": "90.1% (active)"}, {"smiles": "NCC(O)c1ccc(O)cc1", "note": "(centres undefined)", "activation": "1.74% (inactive)"}, {"smiles": "Clc1ccc2nc3c(c(-c4ccccc4)c2c1)CNCC3", "activation": "3.65% (inactive)"}, {"smiles": "c1ccc(CCNC2CCCCCC2)cc1", "activation": "0.13% (inactive)"}, {"smiles": "COc1ccc(Br)cc1CNCCc1cccc(Cl)c1", "activation": "17.7% (active)"}, {"smiles": "Cc1cccc(N2C(=O)NC(=O)/C(=C\\c3cnn(-c4ccccc4)c3)C2=O)c1", "activation": "25.1% (active)"}, {"smiles": "CC(Cc1ccccc1)NC=O", "note": "(centres undefined)", "activation": "6.88% (inactive)"}, {"smiles": "CCC(=NCCc1ccccc1)c1c(O)n(C2CCCCC2)c(=O)[nH]c1=O", "activation": "4.36% (inactive)"}]}]}
